From ChEMBL document CHEMBL1153740, “Quassinoids from Eurycoma longifolia” (J Nat Prod, 2009)

Test system: HT-1080
Experiment: Cytotoxicity against human HT1080 cells after 72 hrs by MTT assay
Assay type: functional, cell-based
Conditions: HT-1080, 72 h
How it was run: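 HT-1080 human fibrosarcoma cells, harvested in exponential growth, seeded at 2 × 10^3 cells/well and left 24 h at 37 °C in humidified 5% CO2 to attach. Exposed to varying concentrations of test compounds in medium for 72 h. MTT (0.5 mg/mL) added for 2 h, formazan extracted with DMSO, absorbance read at 550 nm. Viability and IC50 taken from means of three wells.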

Row | Compound | IC50 [µM]
1 | C[C@H]1[C@H]2OC(=O)[C@@H]1[C@]1(C)C(=O)C=C3[C@@](C)([C@H]1[C@H]2O)[C@H](O)[C@@H](O)[C@H]1O[C@@]31C | > 100
2 | C[C@H]1[C@H]2OC(=O)[C@@H]1[C@]1(C)C(=O)C=C3C4(C)OC4C(=O)[C@@H](O)[C@]3(C)[C@H]1[C@H]2O (stereo partly drawn) | > 100
3 | CC1=CC(=O)[C@@H](O)[C@]2(C)[C@H]3[C@@H](O)[C@@H]4OC(=O)[C@@H]([C@H]4C)[C@]3(C)C(=O)C[C@@]12O | 8.8
4 | CC1=CC(=O)O[C@@H]1[C@@]1(C)C[C@H]2OC(=O)[C@H](O)[C@@]3(O)[C@@H](C)[C@@H](O)[C@@]4(O)OC[C@]23[C@@H]14 | > 100
5 | CC1=CC(=O)[C@@H](O)[C@]2(C)[C@H]3[C@@H](O)[C@H](O)[C@H](C)[C@]4(O)[C@@H](O)C(=O)O[C@H](C[C@@H]12)[C@]34C | 1.1
6 | CC1=CC(=O)[C@@H](O)[C@]2(C)[C@H]3[C@]4(O)OC[C@@]35[C@@H](C[C@@H]12)OC(=O)[C@H](O)[C@]5(O)[C@@H](C)[C@H]4O | 90
7 | CC(=O)O[C@@H]1[C@H](C)[C@]2(O)[C@@H](OC(C)=O)C(=O)O[C@@H]3C[C@H]4C(C)=CC(=O)[C@@H](O)[C@]4(C)[C@H]4[C@]1(O)OC[C@]432 | > 100
8 | CC1=CC(=O)[C@@H](O)[C@@]2(C)[C@H]1[C@@H](O)[C@H]1OC(=O)[C@H](O)[C@@]3(O)[C@@H](C)[C@@H](O)[C@H](O)[C@H]2[C@@]13C | 90
9 | CC1=C2C(=O)[C@H](O)[C@]3(C)[C@H]([C@@H](O)[C@@H]4OC(=O)[C@H]3[C@H]4C)[C@@]2(C)[C@H](O)[C@@H](O)C1 | > 100
10 | CC1=C[C@H](O)[C@@H](O)[C@@]2(C)[C@H]1[C@@H](O)C(=O)[C@@]1(C)[C@H]3C(=O)O[C@H]([C@@H]3C)[C@H](O)[C@@H]12 | 65
11 | CC1=CC(=O)[C@@H](O)[C@@]2(C)C1=CC(=O)[C@]1(C)[C@@H]2[C@@H](O)[C@@H]2OC(=O)[C@H]1[C@H]2C | 5.3
12 | C=C1C[C@H](O)[C@@H](O)[C@@]2(C)[C@H]1CC(=O)[C@@]1(C)[C@H]3C(=O)O[C@H]([C@@H]3C)[C@H](O)[C@@H]12 | 45
13 | CC1=CC(=O)[C@@H](O)[C@@]2(C)[C@H]1[C@@H](O)C(=O)[C@@]1(C)[C@H]3C(=O)O[C@H]([C@@H]3C)[C@H](O)[C@@H]12 | 5
14 | CC1=CC(=O)[C@@H](O)[C@]2(C)[C@H]3[C@@H](O)[C@@H]4OC(=O)[C@@H]([C@H]4C)[C@]3(C)[C@H](O)C[C@@H]12 | 6.2
15 | COc1cccc2c1C(=O)c1c(O)c3c(c(O)c1C2=O)C[C@@](O)(C(=O)CO)C[C@@H]3O[C@H]1C[C@H](N)[C@H](O)[C@H](C)O1 [DOXORUBICIN] | 0.53
16 | CC1=C[C@H](O)[C@@H](O)[C@@]2(C)[C@H]1CC(=O)[C@@]1(C)[C@H]3C(=O)O[C@H]([C@@H]3C)[C@H](O)[C@@H]12 [EURYCOLACTONE E] | 7.3
17 | CC1=CC(=O)[C@@H](O)[C@@]2(C)[C@H]1CC(=O)[C@@]1(C)[C@H]3C(=O)O[C@H]([C@@H]3C)[C@H](O)[C@@H]12 [EURYCOMALACTONE] | 0.98
18 | C[C@H]1[C@H]2OC(=O)[C@@H]1[C@]1(C)C(=O)C=C3[C@H](C)C[C@H](O)[C@@H](O)[C@]3(C)[C@H]1[C@H]2O [EURYCOMALIDE A] | 90
19 | CC1=C[C@H](O)[C@@H](O)[C@@]2(C)C1=CC(=O)[C@]1(C)[C@@H]2[C@@H](O)[C@@H]2OC(=O)[C@H]1[C@H]2C [EURYCOMALIDE B] | 39
20 | O=c1[nH]cc(F)c(=O)[nH]1 [FLUOROURACIL] | 5.2
21 | CC1=CC(=O)[C@]2(C)[C@H]3[C@@H](O)[C@@H]4OC(=O)[C@@H]([C@H]4C)[C@]3(C)C(=O)C[C@@H]12 [LAURYCOLACTONE A] | > 100
22 | CC1=CC(=O)[C@@]2(C)C1=CC(=O)[C@]1(C)[C@@H]2[C@@H](O)[C@@H]2OC(=O)[C@H]1[C@H]2C [LAURYCOLACTONE B] | > 100
23 | CC1=CC(=O)[C@@H](O)[C@@]2(C)[C@H]1[C@@H](O)[C@H]1OC(=O)C3[C@@H](C)[C@H](O)[C@H](O)[C@H]2[C@]31C (stereo partly drawn) [LONGILACTONE] | 19
